Assay [1] in a line: HUVEC growth inhibition – cell-based, human, primary screen (AID 575;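 active = viability at or below 30% in both replicate assays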;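 also: 100% = median of untreated cell wells with 0.1% DMSO on each plate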). The note with it: HUVEC proliferation, CellTiter-Glo luminescence, 72 h; at 10 µM; stronger effect = lower value. The method in brief:
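system = HUVEC primary cells | amount = 1250 cells/well | buffer or medium = supplemented EBM, 2% fetal bovine serum | dosing = single-point 10 µM, DMSO 0.1% final | times = 72 h compound incubation | detection = CTG luminescence | read-out = % viability relative to median vehicle-well signal on each plate | control set = vehicle and MePR control wells | format = collagen-coated 384-well format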
(In general: In ATP-based viability assays light output follows the ATP content of the culture.)

Assay [2] can be described thus: H69AR cell proliferation blockers – human, duplicate replicates, primary screen (AID 580).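 Also: 100% = mean luminescence of untreated wells and 0% = no signal.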 The note with it: H69AR lung tumor cells viability, ATP luminescence, 72 h; at 10 µM; stronger effect = lower value.
Assay [3] in a line: MRP1 drug-resistance reversers in H69AR cells – cell-based, doxorubicin co-treatment, pilot screen (AID 601;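 active = viability loss from added drug above about 55%, and viability with drug at most 40%, in both replicates, limit read from the data, passing the limit was not always enough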). Conditions: CellTiter-Glo, 72 h, at 10 µM; for differential viability (reversal): stronger effect = higher value.
Assay [4] in a line: yeast transport mutant growth inhibition pilot in 384-well plates, post-Golgi transport modulator project (AID 636; in the data active = inhibition above about 31%). The note with it: absorbance 615 nm, about 18 h, stronger effect = higher value.
Assay [5] in a line: growth suppression of yeast trafficking mutant, preliminary HTS, modulators of trafficking downstream of Golgi apparatus project, 1536-format plate, OD 615 nm (AID 637; in the data active = inhibition above about 30%). The note with it: yeast transport mutant growth, absorbance 615 nm, 18 h; stronger effect = higher value.
Setting [6] is: H69AR cells + 2 uM doxorubicin, measured here: viability with 2 uM doxorubicin, stronger effect = lower value.
Where [7] appears, read: H69AR cells, compound alone cytotoxicity.

The results in this text go back to PubChem BioAssay.

Calls of active or inactive are those of the source.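 The calls were made as follows, unless noted: active = viability at or under a set limit in both replicates, limit being median viability minus 3 SD (cut at about 48% in these data, passing the limit was not always enough); inconclusive = at or under the limit in just one replicate; inactive = at or above the limit in both replicates.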

For orientation: viability means a read-out of living cells in per cent, often relative to untreated cells. Broadly, the inhibition is the relative decrease from the control value, in per cent. Regarding `O=S1(=O)C=CC(Nc2cccc(Cl)c2)C1` (stereo not drawn), the viability is 76.3% (inactive) in assay [1], 65.7% (inactive) in assay [2], 65.9% in assay [3] (setting [6]) and 65.7% in assay [3] (setting [7]). Also, the differential viability (reversal) in assay [3] (H69AR cells + 2 uM doxorubicin) was -0.23% (inactive). The inhibition in assay [4] was -3.68% (inactive); in assay [5], 4.29% (inactive).

`CS(=O)(=O)Nc1ccc(C(=O)NCc2ccc3c(c2)OCO3)cc1`: the viability in assay [1] was 92.2% (inactive); in assay [2] it was 96.2% (inactive); in assay [3] (setting [6]), 95.5%; in assay [3] (setting [7]), 96.2%. Also, the differential viability (reversal) in assay [3] (H69AR cells + 2 uM doxorubicin) was 0.675% (inactive). The figures for the inhibition in assay [4] and in assay [5] were -8.29% (inactive) and -1.9% (inactive), respectively.

As for `Cc1noc(C)c1COc1cccc(C(=O)Oc2ccc3c(c2)OCO3)c1`, the viability in assay [1] is 88.8% (inactive); in assay [2] it was 79.5% (inactive); in assay [3] (setting [6]) it was 84.5%; in assay [3] (setting [7]), 79.5%. In addition, the differential viability (reversal) in assay [3] (H69AR cells + 2 uM doxorubicin) was -5.05% (inactive). Besides, the figures for the inhibition in assay [4] and in assay [5] were -4.81% (inactive) and 1.75% (inactive), respectively.

Consider `O=C(Nc1ccccc1)N(Cc1cccnc1)Cc1ccco1`, for which the viability in assay [1] is 86.1% (inactive); in assay [2], 96.8% (inactive); in assay [3] (setting [6]) it was 84.1%; in assay [3] (setting [7]) it was 96.8%. In addition, the differential viability (reversal) in assay [3] (H69AR cells + 2 uM doxorubicin) is 12.7% (inactive). Besides, the inhibition in assay [4] was -4.74% (inactive); in assay [5], 1.75% (inactive).

As for `Cc1nc(-c2ccc(NC(=O)c3cccs3)cc2)cs1`, the viability in assay [1] is 58.8% (inactive); in assay [2] it was 62.3% (inactive); in assay [3] (setting [6]), 53.2%; in assay [3] (setting [7]) it was 62.3%. The differential viability (reversal) in assay [3] (H69AR cells + 2 uM doxorubicin) is 9.12% (inactive). The inhibition in assay [4] was 0.13% (inactive); in assay [5], 1.9% (inactive).

Turning to `O=c1oc(-c2ccco2)nc2ccccc12`, the viability in assay [1] was 92.6% (inactive); in assay [2] it was 91% (inactive); in assay [3] (setting [6]), 86.2%; in assay [3] (setting [7]) it was 91%. Also, the differential viability (reversal) in assay [3] (H69AR cells + 2 uM doxorubicin) is 4.72% (inactive). Also, the inhibition was -0.78% (inactive) in assay [4] and -2.22% (inactive) in assay [5].

For `Cc1cc(C)n(-c2ccc3cccc(NS(C)(=O)=O)c3n2)n1`, the viability in assay [1] is 14.3% (active); in assay [2], 27.6% (active); in assay [3] (setting [6]), 50.4%; in assay [3] (setting [7]), 27.6%. Also, in assay [3] (H69AR cells + 2 uM doxorubicin), the differential viability (reversal) is -22.8% (inactive). In addition, the inhibition in assay [4] is -6% (inactive); in assay [5] it was 7.46% (inactive).

`CN(CC(=O)N1CCN(c2ccccn2)CC1)S(=O)(=O)c1ccc2ccccc2c1`: the viability is 81.5% (inactive) in assay [1], 89% (inactive) in assay [2], 79.8% in assay [3] (setting [6]) and 89% in assay [3] (setting [7]). Also, the differential viability (reversal) in assay [3] (H69AR cells + 2 uM doxorubicin) is 9.23% (inactive). The inhibition was -2.63% (inactive) in assay [4] and -3.33% (inactive) in assay [5].

On to `CC1(C)CC(=O)c2c(O)cc(O)cc2O1`, for which the viability was 107% (inactive) in assay [1], 99.7% (inactive) in assay [2], 84.3% in assay [3] (setting [6]) and 99.7% in assay [3] (setting [7]). Further, in assay [3] (H69AR cells + 2 uM doxorubicin), the differential viability (reversal) is 15.4% (inactive). Moreover, the results for the inhibition in assay [4] and in assay [5] were -8.42% (inactive) and -1.43% (inactive), respectively.

Turning to `O=C(CSCc1ccccn1)Nc1ccccc1`, the viability in assay [1] was 102% (inactive); in assay [2], 94.4% (inactive); in assay [3] (setting [6]), 86.4%; in assay [3] (setting [7]), 94.4%. In assay [3] (H69AR cells + 2 uM doxorubicin), the differential viability (reversal) is 7.96% (inactive). The figures for the inhibition in assay [4] and in assay [5] were -5.07% (inactive) and -6.19% (inactive), respectively.

For the molecule `CCN1CCN(C(=O)c2cn(CCOC)c(=O)c3c2c2ccccc2n3C)CC1`, the viability was 106% (inactive) in assay [1], 90.6% (inactive) in assay [2], 93.4% in assay [3] (setting [6]) and 90.6% in assay [3] (setting [7]). The differential viability (reversal) in assay [3] (H69AR cells + 2 uM doxorubicin) is -2.77% (inactive). The inhibition in assay [4] was -2.86% (inactive); in assay [5] it was -5.4% (inactive).

As to `Cc1ccnc(NC(=O)Nc2ccc(F)cc2)c1`, the viability is 99.9% (inactive) in assay [1], 104% (inactive) in assay [2], 91.2% in assay [3] (setting [6]) and 104% in assay [3] (setting [7]). For the same molecule, in assay [3] (H69AR cells + 2 uM doxorubicin), the differential viability (reversal) was 12.9% (inactive). For the same molecule, the inhibition in assay [4] is -2.08% (inactive); in assay [5] it was -8.41% (inactive).

Regarding `CCCC(=O)Nc1ccc(NC(=O)c2cccs2)cn1`, the viability in assay [1] was 95.9% (inactive); in assay [2], 87.8% (inactive); in assay [3] (setting [6]) it was 82.3%; in assay [3] (setting [7]) it was 87.8%. The differential viability (reversal) in assay [3] (H69AR cells + 2 uM doxorubicin) was 5.45% (inactive). Moreover, the figures for the inhibition in assay [4] and in assay [5] were -2.99% (inactive) and -2.86% (inactive), respectively.

For the molecule `COc1ccc(OC)c(CNC(=O)CCN2C(=O)COc3ccccc32)c1`, the viability was 90.1% (inactive) in assay [1], 91.8% (inactive) in assay [2], 88.5% in assay [3] (setting [6]) and 91.8% in assay [3] (setting [7]). Besides, the differential viability (reversal) in assay [3] (H69AR cells + 2 uM doxorubicin) is 3.34% (inactive). Also, the inhibition was -1.32% (inactive) in assay [4] and -2.06% (inactive) in assay [5].
